According to ChEMBL document CHEMBL1275590, “Novel arylimidamides for treatment of visceral leishmaniasis” (Antimicrob Agents Chemother, 2010):
The source made the active and inactive calls.

How the values were obtained:
Mus musculus [1] = assay: Toxicity in BALB/c mouse assessed as occurrence of hemorrhage at 150 mg/kg/day, po; assay type: organism-based; set-up: route oral; conditions: in vivo
Outline: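 Female BALB/c mice (n = 5 per dose), dosed once daily for 5 consecutive days p.o. (20 ml/kg) or i.v. (10 ml/kg) with compound in sterile water, prepared fresh daily under yellow light. Vehicle controls n = 5 per route. Clinical observations, body weights, serum chemistry and hematology on day 6 before necropsy; histopathology of formalin-fixed tissues. Chemistry analysed by one-way ANOVA with Dunnett's posttest.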

Mus musculus [2] = assay: Toxicity in BALB/c mouse assessed as tendency to startle at 50 mg/kg/day, ip administered for five days; assay type: organism-based; set-up: route intraperitoneal; conditions: in vivo
Outline: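 Acute overt toxicity was checked in uninfected female BALB/c mice before the efficacy work. Compounds were given intraperitoneally once daily for 5 days, and mice were watched for clinical signs such as ruffled fur, hypoactivity, tremors, ataxia and startle, and for survival.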

[3] = Tmax in Swiss Webster mouse at 4.9 mg/kg, iv by HPLC-MS/MS analysis; assay type: ADME, organism-based; set-up: dose 4.9 mg/kg, route intravenous; conditions: in vivo
Outline: (§1)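 Male Swiss Webster mice (n = 3 per time point), single dose by oral gavage (sterile water solution) or tail-vein bolus i.v. (water diluted 1:1 with 2× saline, over ~10–20 s); dose volume 5 ml/kg. Terminal blood sampled from 5 min to 72 h postdose; plasma quantified by HPLC-MS/MS (positive-ion SRM). Noncompartmental analysis gave Cmax, Tmax, AUC0-∞, CL, Vss; bioavailability from p.o. versus i.v. exposure.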

[4] = Oral bioavailability in Swiss Webster mouse at 16.5 mg/kg by HPLC-MS/MS analysis; assay type: ADME, organism-based; conditions: in vivo; outline: as §1
[5] = Induction of mutagenicity in Salmonella serovar Typhimurium TA 98 assessed as number of revertant colonies at 100 ug by Ames assay; assay type: toxicity, Salmonella enterica subsp. enterica serovar Typhimurium; conditions: in vivo
Outline: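 Ames plate incorporation with S. Typhimurium TA98 and TA100, with or without Aroclor 1254-induced rat liver S9 (10% vol/vol). Compound was dissolved in sterile water and serially diluted to 1–500 μg/plate. Positive controls were 2-nitrofluorene and sodium azide without S9, and 2-aminoanthracene with S9; sterile water and DMSO served as vehicles. Revertant colonies and background lawn were scored. A mutagen was defined as a mean revertant count at least 2-fold over solvent control. Single experiment.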

Leishmania donovani = assay: Antileishmanial activity against Leishmania donovani promastigotes in BALB/c mouse assessed as inhibition of liver parasitemia at 30 mg/kg/day, ip administered for five days; assay type: functional, organism-based
Outline: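 Murine VL model in L. donovani-infected mice. Compounds were dissolved in water and given i.p. or p.o. once daily for 5 days (4 days for one i.p. regimen). Liver parasitemia was compared with untreated controls by unpaired Student's t test, P ≤ 0.05.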

Mus musculus [6] = assay: Volume of distribution in Swiss Webster mouse at 70 mg/kg, po by HPLC-MS/MS analysis; assay type: ADME, organism-based; set-up: dose 70 mg/kg, route oral; conditions: in vivo
Outline: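 Male Swiss Webster mice (n = 3 per time point) got a single oral gavage dose in sterile water, 5 ml/kg. The 5 mM formulation was a clear solution; the 20 and 40 mM formulations were gelatinous. Terminal blood was collected from 5 min to 72 h postdose, and plasma was analysed by HPLC-MS/MS. Volume of distribution came from noncompartmental analysis.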

| SMILES | Activity (Mus musculus [1]) | Activity (Mus musculus [2]) | Tmax [3] [min] | bioavailability [4] [%] | Activity [5] | Activity (Leishmania donovani) | Vd (Mus musculus [6]) [L/kg] |
| --- | --- | --- | --- | --- | --- | --- | --- |
| CCOc1cc(NC(=N)c2ccccn2)ccc1-c1ccc(-c2ccc(NC(=N)c3ccccn3)cc2OCC)o1 | Toxic | Toxic | 5 | 3.3 |  |  |  |
| CC(C)Oc1cc(NC(=N)c2ccccn2)ccc1-c1ccc(-c2ccc(NC(=N)c3ccccn3)cc2OC(C)C)o1 |  |  |  |  | 34 | Active | 54 |
